Values after ≈ are worked out from the molar mass of the structure shown.
Columns and labels:
[1] = system: Candida albicans; assay: Antifungal activity against Candida albicans MY1055 infected in DBA/2 mouse model of disseminated candidiasis assessed as reduction in fungal burden in kidney by measuring log change in colony forming units at 12.5 mg/kg, po bid for 7 days by TOKA; type: functional; conditions: time 7 day
Procedure, shortened: (§1)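 Murine disseminated candidiasis model (TOKA) in mice challenged with C. albicans MY1055 at 2.44 x 10^4 CFU/mouse. Dosed PO, or IP where stated. Kidneys collected aseptically 7 days after challenge and CFUs/g counted. Change in log CFU/g is relative to sham-treated controls; significance by two-tailed t test. Clearance is the percentage of kidneys below the detection limit.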

[2] = Inhibition of beta-1,3-glucan synthase in Candida albicans MY1055 microsomal membrane assessed as inhibition of TCA-insoluble material formation using UDP-[3H]-glucose as substrate incubated for 2 hrs in presence of GTP by radioactivity-based assay; type: microsomes, Microsome
Procedure, shortened: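 GS IC50 measured using Candida albicans MY1055 microsomal membrane fragments as the enzyme source.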

[3] = Dose normalized AUC in po dosed mouse; type: ADME, organism-based; conditions: in vivo
[4] = system: Candida albicans; assay: Antifungal activity against Candida albicans MY1055 infected in DBA/2 mouse model of disseminated candidiasis assessed as reduction in fungal burden in kidney by measuring log change in colony forming units at 6.25 mg/kg, po bid for 7 days by TOKA; type: functional; conditions: time 7 day; procedure, shortened: as §1
[5] = system: Candida albicans; assay: Antifungal activity against Candida albicans MY1055 assessed as fungal growth inhibition measured after 24 hrs in presence of 50% mouse serum by liquid microdilution method; type: functional
Procedure, shortened: (§2)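 Broth microdilution per CLSI protocols in RPMI medium. Read-out is the MIC, the lowest concentration completely inhibiting fungal growth. Run without serum and with added serum.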

[6] = system: Aspergillus fumigatus; assay: Antifungal activity against Aspergillus fumigatus MF5668 assessed inhibition of fungal growth by measuring morphological changes measured after 24 hrs by microscopy; type: functional; conditions: read-out: MEC
Procedure, shortened: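 Microdilution per CLSI protocols in RPMI medium. Read-out is the minimum effective concentration (MEC). Run without serum and with 50% human serum.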

[7] = system: Candida albicans; assay: Antifungal activity against Candida albicans MY1055 assessed as fungal growth inhibition measured after 24 hrs by liquid microdilution method; type: functional; procedure, shortened: as §2
[8] = system: Candida albicans; assay: Antifungal activity against Candida albicans MY1055 infected in DBA/2 mouse model of disseminated candidiasis assessed as reduction in fungal burden in kidney by measuring log change in colony forming units at 25 mg/kg, po bid for 7 days by TOKA; type: functional; conditions: time 7 day; procedure, shortened: as §1
[9] = Oral bioavailability in mouse; type: ADME, organism-based; conditions: in vivo
Procedure, shortened: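 Oral bioavailability calculated as oral AUC normalized to the IV dose, divided by the IV AUC.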

Compound	Activity [1]	IC50 [2]	AUC/dose [3]	Activity [4]	MIC [5]	minimal effective concentration [6]	MIC [7]	Activity [8]	bioavailability [9]
CN[C@@](C)(CO[C@H]1[C@H](n2ncnc2-c2ccncc2)C[C@@]23COC[C@]1(C)[C@@H]2CC[C@H]1C3=CC[C@@]2(C)[C@H](C(=O)O)[C@@](C)([C@H](C)C(C)C)CC[C@]12C)C(C)(C)C	-3.2 deltalog10CFU	0.002 µg/mL	0.62 µM·kg·h/mg	-1.7 deltalog10CFU	1 µg/mL	0.008 µg/mL	0.03 µg/mL (≈ 0.0403 µM)	-4.2 deltalog10CFU	–
CC(C)[C@@H](C)[C@@]1(C)CC[C@]2(C)[C@H]3CC[C@@H]4[C@@]5(COC[C@@]4(C)[C@@H](OC[C@](C)(N)C(C)C)[C@H](n4ncnc4-c4cccnn4)C5)C3=CC[C@@]2(C)[C@@H]1C(=O)O	–	0.005 µg/mL	–	–	2 µg/mL	< 0.03 µg/mL	< 0.03 µg/mL	–	–
COc1cccc(-c2ncnn2[C@@H]2C[C@@]34COC[C@](C)([C@@H]3CC[C@H]3C4=CC[C@@]4(C)[C@H](C(=O)O)[C@@](C)([C@H](C)C(C)C)CC[C@]34C)[C@H]2OC[C@](C)(N)C(C)C)c1	–	0.011 µg/mL	–	–	32 µg/mL	< 0.03 µg/mL	0.25 µg/mL (≈ 0.336 µM)	–	–
CC(C)[C@@H](C)[C@@]1(C)CC[C@]2(C)[C@H]3CC[C@@H]4[C@@]5(COC[C@@]4(C)[C@@H](OC[C@](C)(N)c4ccccc4)[C@H](n4ncnc4-c4ccncc4)C5)C3=CC[C@@]2(C)[C@@H]1C(=O)O	-1.5 deltalog10CFU	0.006 µg/mL	–	-0.5 deltalog10CFU	4 µg/mL	0.125 µg/mL	0.25 µg/mL (≈ 0.333 µM)	-2.6 deltalog10CFU	–
CC(C)[C@@H](C)[C@@]1(C)CC[C@]2(C)[C@H]3CC[C@@H]4[C@@]5(COC[C@@]4(C)[C@@H](OC[C@](C)(N)C(C)C)[C@H](n4cncn4)C5)C3=CC[C@@]2(C)[C@@H]1C(=O)O	–	0.007 µg/mL	–	–	4 µg/mL	< 0.03 µg/mL	0.25 µg/mL (≈ 0.391 µM)	–	–
CC(C)[C@@H](C)[C@@]1(C)CC[C@]2(C)[C@H]3CC[C@@H]4[C@@]5(COC[C@@]4(C)[C@@H](OC[C@](C)(N)C(C)C)[C@H](n4ncnc4C4CC4)C5)C3=CC[C@@]2(C)[C@@H]1C(=O)O	–	0.006 µg/mL	–	–	16 µg/mL	0.008 µg/mL	0.125 µg/mL (≈ 0.184 µM)	–	–
CC(C)[C@@H](C)[C@@]1(C)CC[C@]2(C)[C@H]3CC[C@@H]4[C@@]5(COC[C@@]4(C)[C@@H](OC[C@H](N)C(C)(C)C)[C@H](n4ncnc4-c4ccncc4)C5)C3=CC[C@@]2(C)[C@@H]1C(=O)O	-2.4 deltalog10CFU	0.007 µg/mL	–	-1 deltalog10CFU	2 µg/mL	< 0.03 µg/mL	0.25 µg/mL (≈ 0.349 µM)	-2.6 deltalog10CFU	–
CC(C)[C@@H](C)[C@@]1(C)CC[C@]2(C)[C@H]3CC[C@@H]4[C@@]5(COC[C@@]4(C)[C@@H](OC[C@](C)(N)C(C)C)[C@H](n4ncnc4-c4ccc(F)cc4)C5)C3=CC[C@@]2(C)[C@@H]1C(=O)O	–	0.011 µg/mL	–	–	8 µg/mL	< 0.03 µg/mL	0.25 µg/mL (≈ 0.341 µM)	–	–
CC(C)[C@@H](C)[C@@]1(C)CC[C@]2(C)[C@H]3CC[C@@H]4[C@@]5(COC[C@@]4(C)[C@@H](OC[C@](C)(N)C(C)C)[C@H](n4ncnc4-c4cccc(F)c4)C5)C3=CC[C@@]2(C)[C@@H]1C(=O)O	–	0.011 µg/mL	–	–	8 µg/mL	< 0.03 µg/mL	0.25 µg/mL (≈ 0.341 µM)	–	–
CC(C)[C@@H](C)[C@@]1(C)CC[C@]2(C)[C@H]3CC[C@@H]4[C@@]5(COC[C@@]4(C)[C@@H](OC[C@](C)(N)C(C)C)[C@H](n4ncnc4-c4ncccn4)C5)C3=CC[C@@]2(C)[C@@H]1C(=O)O	–	0.004 µg/mL	–	–	8 µg/mL	< 0.03 µg/mL	0.25 µg/mL (≈ 0.349 µM)	–	–
COc1cc(-c2ncnn2[C@@H]2C[C@@]34COC[C@](C)([C@@H]3CC[C@H]3C4=CC[C@@]4(C)[C@H](C(=O)O)[C@@](C)([C@H](C)C(C)C)CC[C@]34C)[C@H]2OC[C@](C)(N)C(C)C)ccn1	–	0.008 µg/mL	–	–	4 µg/mL	< 0.03 µg/mL	0.25 µg/mL (≈ 0.335 µM)	–	–
CCC(N)(CC)CO[C@H]1[C@H](n2ncnc2-c2ccncc2)C[C@@]23COC[C@]1(C)[C@@H]2CC[C@H]1C3=CC[C@@]2(C)[C@H](C(=O)O)[C@@](C)([C@H](C)C(C)C)CC[C@]12C	-2.3 deltalog10CFU	0.001 µg/mL	–	-1.3 deltalog10CFU	1 µg/mL	< 0.03 µg/mL	0.06 µg/mL (≈ 0.0838 µM)	-3.3 deltalog10CFU	–
CC(C)[C@@H](C)[C@@]1(C)CC[C@]2(C)[C@H]3CC[C@@H]4[C@@]5(COC[C@@]4(C)[C@@H](OC[C@](C)(N)C(C)C)[C@H](n4ncnc4-c4cnccn4)C5)C3=CC[C@@]2(C)[C@@H]1C(=O)O	–	0.004 µg/mL	–	–	4 µg/mL	< 0.03 µg/mL	0.5 µg/mL (≈ 0.697 µM)	–	–
COc1ccc(-c2ncnn2[C@@H]2C[C@@]34COC[C@](C)([C@@H]3CC[C@H]3C4=CC[C@@]4(C)[C@H](C(=O)O)[C@@](C)([C@H](C)C(C)C)CC[C@]34C)[C@H]2OC[C@](C)(N)C(C)C)cc1	–	0.015 µg/mL	–	–	8 µg/mL	< 0.03 µg/mL	0.5 µg/mL (≈ 0.671 µM)	–	–
CCc1ncnn1[C@@H]1C[C@@]23COC[C@](C)([C@@H]2CC[C@H]2C3=CC[C@@]3(C)[C@H](C(=O)O)[C@@](C)([C@H](C)C(C)C)CC[C@]23C)[C@H]1OC[C@](C)(N)C(C)C	–	0.01 µg/mL	–	–	8 µg/mL	< 0.03 µg/mL	0.25 µg/mL (≈ 0.375 µM)	–	–
CN[C@@](C)(CO[C@H]1[C@H](n2ncnc2-c2ccccn2)C[C@@]23COC[C@]1(C)[C@@H]2CC[C@H]1C3=CC[C@@]2(C)[C@H](C(=O)O)[C@@](C)([C@H](C)C(C)C)CC[C@]12C)C(C)C	–	0.003 µg/mL	–	–	16 µg/mL	< 0.03 µg/mL	0.25 µg/mL (≈ 0.342 µM)	–	–
CCCc1ncnn1[C@@H]1C[C@@]23COC[C@](C)([C@@H]2CC[C@H]2C3=CC[C@@]3(C)[C@H](C(=O)O)[C@@](C)([C@H](C)C(C)C)CC[C@]23C)[C@H]1OC[C@](C)(N)C(C)C	–	0.003 µg/mL	–	–	16 µg/mL	< 0.03 µg/mL	8 µg/mL (≈ 11.7 µM)	–	–
CC(C)[C@@H](C)[C@@]1(C)CC[C@]2(C)[C@H]3CC[C@@H]4[C@@]5(COC[C@@]4(C)[C@@H](OC[C@](C)(N)C(C)C)[C@H](n4ncnc4-c4ccncn4)C5)C3=CC[C@@]2(C)[C@@H]1C(=O)O	–	0.005 µg/mL	2.38 µM·kg·h/mg	–	4 µg/mL	< 0.03 µg/mL	< 0.03 µg/mL	–	43%
CC(C)[C@@H](C)[C@@]1(C)CC[C@]2(C)[C@H]3CC[C@@H]4[C@@]5(COC[C@@]4(C)[C@@H](OC[C@](C)(N)C(C)C)[C@H](n4ncnc4-c4ccccc4F)C5)C3=CC[C@@]2(C)[C@@H]1C(=O)O	–	–	–	–	8 µg/mL	< 0.03 µg/mL	0.5 µg/mL (≈ 0.682 µM)	–	–
Cc1ncnn1[C@@H]1C[C@@]23COC[C@](C)([C@@H]2CC[C@H]2C3=CC[C@@]3(C)[C@H](C(=O)O)[C@@](C)([C@H](C)C(C)C)CC[C@]23C)[C@H]1OC[C@](C)(N)C(C)C	–	0.005 µg/mL	–	–	4 µg/mL	0.03 µg/mL	0.25 µg/mL (≈ 0.383 µM)	–	–
